Reference: ChEMBL document CHEMBL3865807, “Syntheses and photodynamic activity of some glucose-conjugated BODIPY dyes” (Eur J Med Chem, 2016)
Calls of active or inactive are those of the source. No cut-off for these calls is given here.

Columns and labels:
[1] = Induction of apoptosis in human A549 cells assessed as accumulation at subG1 phase up to 50 uM measured after 24 hrs under dark condition by propidium iodide staining based flow cytometry; format: cell-based; conditions: a549, 24 h
Procedure, shortened: (§1)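 Cells exposed 1 h to compound (5-50 µM; vehicle 0.1% DMSO), washed, then irradiated (0.77 mW/cm²) for 0, 30 or 80 min; after serum addition kept 24 h. PI/RNase A staining in hypotonic 0.1% citrate-0.1% Triton X-100, 30 min, 37 °C; sub-G1 peak by flow cytometry, debris gated out, ≥2×10^4 cells; five replicates, mean ± SEM.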

[2] = (§2) Cell cycle arrest in human A549 cells assessed as accumulation at subG1 phase at 2.5 uM preincubated for 1 hr followed by 0.77 mW/cm2 white light irradiation for 80 mins measured after 24 hrs in presence of 5 mM of NAC by propidium iodide staining based flow cytometry (reference value: 8.2 +/- 1.1%); format: functional
A549 [3] = test: Photocytotoxicity in human A549 cells assessed as decrease in cell survival at 2.5 uM preincubated for 1 hr followed by 0.77 mW/cm2 white light irradiation for 80 mins measured after 24 hrs in presence of caspase 9 inhibitor Z-LEHD-FMK by MTT assay; format: functional, cell-based
Procedure, shortened: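 Cells pre-incubated 1 h with caspase-9 inhibitor Z-LEHD-FMK (20 µM), then compound 2.5 µM for 1 h and light 80 min (0.77 mW/cm²); viability at 24 h by MTT; five replicates, mean ± SEM.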

[4] = Cytotoxicity against human WI38 cells assessed as reduction in cell viability at 50 uM under dark condition by MTT assay; format: toxicity, cell-based; conditions: wi-38, 50 µM
A549 [5] = test: Induction of apoptosis in human A549 cells assessed as increase in caspase 8 activity at 2.5 uM preincubated for 1 hr followed by 0.77 mW/cm2 white light irradiation for 80 mins measured after 16 hrs by fluorimetric method relative to control; format: functional
Procedure, shortened: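 A549 cells (1×10^6) given compound 2.5 µM for 1 h, then light 80 min; caspase activities measured at 16 h in whole-cell extracts with kits, colorimetric for caspase-3 and fluorimetric for caspase-8; untreated photo-exposed cells as control; five replicates, mean ± SEM.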

Bos taurus [6] = species: Bos taurus; test: Binding affinity to calf thymus duplex DNA assessed as decrease in intensities of maximum absorption at 50 uM by spectrophotometric titration analysis
[7] = Drug uptake in human L-132 cells assessed as mean fluorescence intensity at 2.5 uM after 16 hrs by flow cytometry (reference value: 4.6 +/- 1.2); format: ADME, cell-based; conditions: l132, 16 h
A549 [8] = test: Induction of morphological changes in human A549 cells assessed as cell shrinking up to 2.5 uM preincubated for 1 hr followed by 0.77 mW/cm2 white light irradiation for 80 mins measured after 24 hrs by phase contrast microscopy; format: functional, cell-based
Procedure, shortened: (§3)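 A549 cells (1×10^5/well) on coverslips given vehicle (0.1% DMSO) or compound (0.625, 1.25, 2.5 µM) for 1 h, then irradiated 80 min (0.77 mW/cm²); kept 24 h in regular medium and examined unstained by phase-contrast microscopy (40× objective); representative fields imaged; experiments done three times.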

[9] = Induction of apoptosis in human A549 cells assessed as caspase 3 activation at 2.5 uM preincubated measured after 24 hrs under dark condition by immunoblot analysis; format: cell-based; conditions: a549, 24 h
Bos taurus [10] = species: Bos taurus; test: Binding affinity to calf thymus duplex DNA by UV-visible spectra analysis
[11] = Cytotoxicity against human L-132 cells assessed as reduction in cell viability at 50 uM under dark condition by MTT assay; format: toxicity, cell-based; conditions: l132, 50 µM
[12] = Drug uptake in human A549 cells assessed as mean fluorescence intensity at 2.5 uM after 16 hrs by flow cytometry (reference value: 5.4 +/- 1.5); format: ADME, cell-based; conditions: a549, 16 h
A549 [13] = test: Induction of apoptosis in human A549 cells assessed as accumulation at subG1 phase at 5 to 50 uM preincubated for 1 hr followed by 0.77 mW/cm2 white light irradiation for 80 mins measured after 24 hrs by propidium iodide staining based flow cytometry relative to control; format: functional; procedure, shortened: as §1
[14] = as §2, with “50 uM” for “5 mM”, “beta-carotene” for “NAC”; format: functional
A549 [15] = test: Induction of apoptosis in human A549 cells assessed as accumulation at subG1 phase at 5 to 50 uM preincubated for 1 hr followed by 0.77 mW/cm2 white light irradiation for 30 mins measured after 24 hrs by propidium iodide staining based flow cytometry relative to control; format: functional; procedure, shortened: as §1
A549 [16] = test: Induction of morphological changes in human A549 cells assessed as changes in cell outline preincubated for 1 hr followed by 0.77 mW/cm2 white light irradiation for 80 mins measured after 24 hrs by phase contrast microscopy; format: functional, cell-based; procedure, shortened: as §3
A549 [17] = test: Induction of apoptosis in human A549 cells assessed as pro-caspase 3 level at 2.5 uM preincubated for 1 hr followed by 0.77 mW/cm2 white light irradiation for 80 mins measured after 4 hrs by immunoblot analysis relative to control; format: functional
Procedure, shortened: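 Whole-cell extracts from A549 cells (1×10^6) treated with 0 or 2.5 µM compound, photo-exposed 80 min, lysed in Tris pH 7.4/NaCl/EDTA/Triton with protease inhibitors; 30 µg protein on 12% SDS-PAGE, nitrocellulose, milk block, caspase-3 antibody overnight 4 °C, HRP secondary, chemiluminescence; band ratio to normal control (=1) after loading-control normalisation.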

[18] = Drug uptake in human A549 cells assessed as mean fluorescence intensity at 2.5 uM after 4 hrs by flow cytometry (reference value: 5.4 +/- 1.5); format: ADME, cell-based; conditions: a549, 4 h
[19] = Drug uptake in mitochondria of human A549 cells at 100 nM measured up to 4 hrs by Mito-Tracker green staining based confocal microscopy; format: ADME; conditions: a549, 4 h, 0.1 µM
Procedure, shortened: (§4)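 Overnight-seeded A549 cells loaded with dye (100 nM), incubation periods 0.5-4 h tested, then ER-Tracker Green (500 nM) or MitoTracker Green (100 nM) for 30 min at 37 °C; washed, confocal imaging: trackers ex 488/em 500-530 nm, dye ex 543/em 560-640 nm; overlap of images judged.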

[20] = as §2, with “100 uM” for “5 mM”, “beta-carotene” for “NAC”; format: functional
A549 [21] = test: Induction of morphological changes in human A549 cells assessed as increase in floating cells without adhering ability up to 2.5 uM preincubated for 1 hr followed by 0.77 mW/cm2 white light irradiation for 80 mins measured after 24 hrs by phase contrast microscopy; format: functional, cell-based; procedure, shortened: as §3
[22] = Drug uptake in endoplasmic reticulum of human A549 cells at 100 nM measured up to 4 hrs by ER-Tracker green staining based confocal microscopy; format: ADME, cell-based; conditions: a549, 4 h, 0.1 µM; procedure, shortened: as §4
Bos taurus [23] = species: Bos taurus; test: Binding affinity to calf thymus duplex DNA assessed as decrease in intensities of maximum absorption at 50 uM by spectrophotometric titration analysis

**Q.** With `CCC1=C(C)C2=C(C)c3c(C)c(CC)c(C)n3[B-](F)(F)[N+]2=C1/C=C/c1ccc(O[C@H]2O[C@H](CO)[C@@H](O)[C@H](O)[C@H]2O)cc1` as the compound, how does the Activity [1] read?
**A.** Non-Toxic

**Q.** And the Activity [2]?
**A.** 46.5%

**Q.** What about the Activity (A549 [3]) of the same compound?
**A.** Active

**Q.** And the Activity [4]?
**A.** Non-Toxic

**Q.** And the “fold change (FC)” value (A549 [5])?
**A.** 6.2

**Q.** And the Activity (Bos taurus [6])?
**A.** Active

**Q.** What about the Flu intensity [7] of the same compound?
**A.** 41.5

**Q.** What about the Activity (A549 [8]) of the same compound?
**A.** Active

**Q.** What about the Activity [9] of the same compound?
**A.** Non-Toxic

**Q.** What about the Kb (Bos taurus [10]) of the same compound?
**A.** 1.8 ×10⁴ /M

**Q.** What about the Activity [11] of the same compound?
**A.** Non-Toxic

**Q.** What about the Flu intensity [12] of the same compound?
**A.** 41.6 to 52.5

**Q.** What about the “fold change (FC)” value (A549 [13]) of the same compound?
**A.** 5 - 6

**Q.** And the Activity [14]?
**A.** 51.8%

**Q.** And the “fold change (FC)” value (A549 [15])?
**A.** 2.8 - 3.3

**Q.** And the Activity (A549 [16])?
**A.** Dose-dependent effect

**Q.** And the “fold change (FC)” value (A549 [17])?
**A.** 0.8

**Q.** What about the Flu intensity [18] of the same compound?
**A.** 66.2 to 68.9

**Q.** What about the Drug uptake [19] of the same compound?
**A.** Active

**Q.** What about the Activity [20] of the same compound?
**A.** 43.2%

**Q.** What about the Activity (A549 [21]) of the same compound?
**A.** Active

**Q.** And the Drug uptake [22]?
**A.** Active

**Q.** And the Activity (Bos taurus [23])?
**A.** Active
